The source of these data is ChEMBL document CHEMBL1129965, “GRID/GOLPE 3D quantitative structure-activity relationship study on a set of benzamides and naphthamides, with affinity for the dopamine D3 receptor subtype” (J Med Chem, 1997).

Test [1] deals with D(3) dopamine receptor (Homo sapiens, UniProt P35462). Put plainly: Competitive inhibition of [3H]spiperone binding to the human dopamine receptor D3 expressed in CHO cells, expressed as 10log Ki. The test is classed as cell-based. The essentials: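 Displacement of [3H]spiperone from human dopamine D3 receptors expressed in CHO K1 cells. Four to six test concentrations, each run in triplicate. IC50 from nonlinear regression, converted to Ki (nM) by Cheng–Prusoff, then reported as 10log Ki.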

Test [2] is described as follows: Competitive inhibition of [3H]spiperone binding to the human dopamine receptor D3 expressed in CHO cells, expressed as 10log Ki.

Chain of D(3) dopamine receptor (P35462 whole entry): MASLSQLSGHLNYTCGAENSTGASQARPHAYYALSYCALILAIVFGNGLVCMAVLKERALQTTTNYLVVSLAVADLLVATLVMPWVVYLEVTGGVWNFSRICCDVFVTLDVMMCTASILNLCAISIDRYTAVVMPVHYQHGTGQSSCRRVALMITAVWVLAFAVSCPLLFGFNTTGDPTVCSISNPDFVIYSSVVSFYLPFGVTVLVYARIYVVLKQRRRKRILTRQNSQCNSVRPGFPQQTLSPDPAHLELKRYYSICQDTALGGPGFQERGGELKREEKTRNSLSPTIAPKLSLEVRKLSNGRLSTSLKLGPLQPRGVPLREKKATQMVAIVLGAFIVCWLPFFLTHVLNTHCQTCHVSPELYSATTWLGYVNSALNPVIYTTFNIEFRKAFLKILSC

The term Ki denotes the dissociation constant of the complex between target and ligand, obtained from inhibition or displacement. Compound `COc1c(C(=O)NCCN2CCN(c3ccc(F)cc3F)CC2)cc(Br)c2ccccc12` had an inhibitory constant (Ki) in test [1] of 0.2 µM.
For the compound `COc1ccccc1N1CCN(CCNC(=O)c2cc(Br)c3ccccc3c2OC)CC1`, in test [1], the Ki was 0.0794 µM.
The same measure, in the same setting: the figure for `COc1c(Cl)cc(Cl)c(O)c1C(=O)NCCN1CCN(c2cccc(Cl)c2Cl)CC1` is 0.501 µM.
The same measure, in the same setting: the figure for `COc1c(C(=O)NCCN2CCC(c3ccccc3)CC2)cc(Br)c2ccccc12` is 0.0794 µM; for `COc1c(C(=O)NCCN2CCN(c3cccc(C)c3)CC2)cc(Br)c2ccccc12` it is 0.316 µM.
In test [1], `COc1c(C(=O)NCCN2CCN(c3ccc(C)cc3)CC2)cc(Br)c2ccccc12` had an inhibitory constant (Ki) of 0.251 µM.
Still for that read-out and setting: the figure for `COc1ccc(Br)c(O)c1C(=O)NCCN1CCN(c2ccccc2)CC1` is 0.398 µM.
`COc1c(C(=O)NCCN2CCN(c3ccccc3C)CC2)cc(Br)c2ccccc12` had an inhibition constant (Ki) in test [1] of 0.0631 µM.
On the same count and under the same terms, then `CCOc1c(C(=O)NCCN2CCN(c3ccccc3)CC2)cc(Br)c2ccccc12`, with 0.251 µM; and `COc1c(C(=O)NCCN2CCN(c3ccc(Cl)cc3Cl)CC2)cc(Br)c2ccccc12`, with 0.1 µM; and `COc1c(C(=O)NCCN2CC=C(c3ccccc3)CC2)cc(Br)c2ccccc12`, with 0.02 µM.
Turning to `COc1c(C(=O)NCCN2CCN(c3cccc(C(F)(F)F)c3)CC2)cc(Br)c2ccccc12`, in test [1], the affinity, expressed as Ki, was 0.251 µM.
Same read-out and setting: then `COc1c(C(=O)NCCN2CCN(c3ccccn3)CC2)cc(Br)c2ccccc12`, with 0.0794 µM; and `CCOc1c(C(=O)NCCN2CCN(c3ccccn3)CC2)cc(Br)c2ccccc12`, with 0.0794 µM.
As to `COc1c(C(=O)NCCN2CCN(c3cccc(Cl)c3)CC2)cc(Br)c2ccccc12`, in test [2], the “Log Ki(nM)” value turned out to be 1.6.
Take `COc1c(C(=O)NCCN2CCN(c3ccccc3Cl)CC2)cc(Br)c2ccccc12`: in test [1], affinity was put at a Ki of 0.0398 µM.
Same read-out and setting: then `COc1c(C(=O)NCCN2CCN(c3ccc4ccccc4n3)CC2)cc(Br)c2ccccc12`, with 0.251 µM; and `COc1c(C(=O)NCCN2CCN(c3ccc(Cl)c(Cl)c3)CC2)cc(Br)c2ccccc12`, with 0.2 µM.
On the same count and under the same terms, then `CCOc1c(C(=O)NCCN2CCN(c3ccccc3OC)CC2)cc(Br)c2ccccc12`, with 0.0794 µM.
Still for that read-out and setting: the figure for `COc1ccc(Br)cc1C(=O)NCCN1CCN(c2ccccc2)CC1` is 0.316 µM.
Compound `COc1c(C(=O)NCCN2CCN(c3ccccc3)CC2)cc(Br)c2ccccc12` showed a Ki in test [1] of 0.0251 µM.
`COc1c(C(=O)NCCN2CCN(c3ccccc3C#N)CC2)cc(Br)c2ccccc12` had a Ki in test [1] of 0.0501 µM.
In test [1], `COc1c(Cl)cc(Cl)c(O)c1C(=O)NCCN1CCN(c2ccccc2)CC1` gave a Ki of 1 µM.
Same read-out and setting: the figure for `COc1c(C(=O)NCCN2CCN(c3cccc(Cl)c3Cl)CC2)cc(Cl)c2ccccc12` is 0.0398 µM; for `COc1c(C(=O)NCCN2CCN(c3ccccc3)CC2)cc2ccccc2c1Br` it is 0.316 µM; for `COc1c(C(=O)NCCN2CCN(c3cccc(Cl)c3C)CC2)cc(Br)c2ccccc12` it is 0.0501 µM.
The same measure, in the same setting: the figure for `CCOc1c(C(=O)NCCN2CCN(c3cccc(C(F)(F)F)c3)CC2)cc(Br)c2ccccc12` is 0.126 µM; for `COc1c(C(=O)NCCN2CCN(c3ccccc3)CC2)cc(Cl)c2ccccc12` it is 0.0501 µM; for `CCc1cc(Cl)c(O)c(C(=O)NCCN2CCN(c3ccccc3)CC2)c1OC` it is 1.58 µM.
